TNAP act DEA: activators of human TNAP at intermediate phosphate acceptor; 64,000 tested, under 10 active; P05186; purified TNAP, CDP-star luminescence, 100 mM DEA, 30 min; stronger effect = higher value; scale: 0 levamisole-inhibited, 1 vehicle-only enzyme; activation factor at 20 µM;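 active means activation factor of at least 2 at 20 µM, relative to controls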
AP complement: orthogonal test for alternative complement pathway inhibitors. Human serum alternative complement pathway, LPS-coated ELISA, C3 deposition; tested in compound mixtures. inhibition, % at 5 µM. actives 0.08% (n = 62,000);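 active means inhibition above 30% in each of the two pooled mixtures holding the compound, so the lower value exceeds 30%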;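 further: 0% = serum in Mg-EGTA without compound and 100% = EDTA serum blank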
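Test system: human serum complement alternative pathway, C3 deposition onto LPS / Medium: Mg2+-EGTA GVB++ buffer containing human serum at 1:15 dilution / Probe or stimulus: Plate-bound LPS / Times: 1 h at 37 °C / Signal: ELISA with HRP anti-human C3 antibody, TMB substrate, absorbance 450 nm / Measure: percent inhibition / Repeats: two pool placements per compound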
SF-1 act: activators of human nuclear receptor SF-1; Q13285; CHO-K1 Gal4-SF-1 LBD luciferase reporter; % increase over DMSO SF-1-specific signal; activation, % at 10 µM; actives 1.9% (n = 65,000); AID 522;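 active means activation above the mean activation of all tested compounds plus 3 SD, cut at about 50% in these data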
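Material: CHO-K1 cells with Gal4–hSF-1 LBD chimera plus Gal4-driven luciferase / Input: 4,000 CHO-K1 cells per well / Incubation: compound exposure 20 h at 37 °C / Signal: luminescence read 15 min after SteadyLite luciferase reagent, after room-temperature equilibration / Read-out: percent activation versus DMSO / Benchmarks: DMSO negative control and −SF1 background wells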
RORA act: activates the human nuclear receptor RORA | P35398 | CHO-K1 Gal4-RORA LBD luciferase reporter, luminescence; percent increase over mock-subtracted basal signal | activation, % at 10 µM | actives 1.5% (n = 65,000) | AID 560;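 active means activation above the mean of all tested compounds plus 3 SD, cut at about 49% in these data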;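 further: 0% = DMSO-treated RORA cells and 100% = added signal equal to DMSO minus mock-transfected cells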
Target sequence (P35398 whole entry, looked up, the tested form may be a part): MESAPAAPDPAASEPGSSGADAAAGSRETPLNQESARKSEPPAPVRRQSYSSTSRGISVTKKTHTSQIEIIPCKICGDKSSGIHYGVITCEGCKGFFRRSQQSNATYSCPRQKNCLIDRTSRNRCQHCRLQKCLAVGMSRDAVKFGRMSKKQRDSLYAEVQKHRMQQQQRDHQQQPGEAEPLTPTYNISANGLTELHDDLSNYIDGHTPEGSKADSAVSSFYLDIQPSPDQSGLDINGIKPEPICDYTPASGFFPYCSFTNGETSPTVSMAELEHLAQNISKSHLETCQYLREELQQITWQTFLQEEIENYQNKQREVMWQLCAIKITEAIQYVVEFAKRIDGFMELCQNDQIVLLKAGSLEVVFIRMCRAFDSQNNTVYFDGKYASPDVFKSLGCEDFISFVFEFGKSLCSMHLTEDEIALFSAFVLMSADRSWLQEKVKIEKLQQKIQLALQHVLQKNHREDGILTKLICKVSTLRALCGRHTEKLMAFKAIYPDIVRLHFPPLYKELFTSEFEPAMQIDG
MT1-MMP txn act: activates MT1-MMP transcription | activation factor at 10 µM | actives 0.16% (n = 86,000) | HT1080 MT1-MMP promoter luciferase reporter, luminescence, overnight; stronger effect = higher value;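 active means activation factor of at least 2 for MT1-MMP transcription at 10 µM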
E coli RNAP: inhibitors of Escherichia coli RNA polymerase; inhibition, %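 (tested at 10 µM)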; E. coli RNA polymerase, fluorescence transcription assay; P0A8V2; actives 0.2% (n = 62,000); in the data active means inhibition above about 20%;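 further: 0% = enzyme without compound and 100% = no enzyme blank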
* = called active by the depositor. This is a sample that favours compounds with a hit; in the whole collection about 2.2% have one here.

`O=C(Nc1nnc(C(F)(F)F)s1)c1cccnc1` gave TNAP act DEA 0.9, AP complement 4.5, SF-1 act 59.7*, RORA act 65.8*, MT1-MMP txn act 1.2 and E coli RNAP 5.6.
`COc1ccc(OC)c(S(=O)(=O)Nc2ccc(O)c3ccccc23)c1` gave TNAP act DEA 0.7, AP complement 5.2, SF-1 act -21.6, RORA act -27.8, MT1-MMP txn act 0.7 and E coli RNAP 28.3*.
`COc1ccc(OC)c(/C(O)=C/C(=O)C(=O)Nc2ccccc2OC)c1` gave MT1-MMP txn act 1.1.
Screening Cc1cc(C)c(Cn2c(=O)n(CCCC(=O)NCc3ccco3)c(=O)c3ccccc32)c(C)c1 returned TNAP act DEA 0.9, AP complement 13.5, SF-1 act 4.9, RORA act 13.4, MT1-MMP txn act 1 and E coli RNAP 3.9.
`COc1cc(NC(=O)c2csc3c2CCCC3)ncn1` gave TNAP act DEA 0.9, AP complement 50.5, SF-1 act 14.3, RORA act 56.5*, MT1-MMP txn act 1.5 and E coli RNAP 3.8.
For Cc1ccc2c(CC(=O)OC(C)C(=O)NCc3ccc4c(c3)OCO4)coc2c1 (stereo not drawn) the results were TNAP act DEA 0.9, AP complement 4.1, SF-1 act 2.8, RORA act -0.9, MT1-MMP txn act 1.2 and E coli RNAP 6.8.
`Nc1nonc1-c1noc(N2CCCCC2)n1` gave TNAP act DEA 1, AP complement 8.4, SF-1 act 53.5*, RORA act 25.9, MT1-MMP txn act 1.4 and E coli RNAP 2.9.
Cc1c(C)n(C(=O)CSc2nc3ccccc3[nH]2)c2ccccc12 was read as MT1-MMP txn act 1.4.
For Fc1cccc(CSc2nc3ccncc3[nH]2)c1 the results were TNAP act DEA 0.9, AP complement 16.1, SF-1 act 50.9*, RORA act 25.1, MT1-MMP txn act 1.3 and E coli RNAP 3.8.
COc1ccc2oc(C(=O)C3CC3)c(N)c2c1 was read as TNAP act DEA 0.9, AP complement 6.0, SF-1 act 74.0*, RORA act 68.4*, MT1-MMP txn act 1.5 and E coli RNAP 6.2.
O=C1Nc2ccccc2CCC1Sc1nnc(-c2ccc(Cl)cc2)s1 (stereo not drawn) was read as MT1-MMP txn act 2.1*.
For CC(C)(C)c1ccc(OCCn2ccccc2=O)cc1 the results were TNAP act DEA 0.9, AP complement -7.1, SF-1 act 67.1*, RORA act 39.3, MT1-MMP txn act 1.9 and E coli RNAP 9.9.
`CC(=O)c1cnc2cc(-c3ccc(C)cc3)nn2c1C` gave MT1-MMP txn act 1.8.
`C=CCn1cnc2c(NCc3ccccc3)ncnc21` gave TNAP act DEA 0.9, AP complement -10.7, SF-1 act 64.9*, RORA act 45.9, MT1-MMP txn act 1.6 and E coli RNAP 5.5.
O=C(Nc1ccc2nccnc2c1)c1cnccn1 was read as TNAP act DEA 1, AP complement 15.3, SF-1 act 8.3, RORA act 16.7, MT1-MMP txn act 1.4 and E coli RNAP -0.2.
Screening COc1ccc(Cl)cc1-c1nc(-c2ccncc2)no1 returned TNAP act DEA 0.9, AP complement 7.1, SF-1 act 14.5, RORA act 18.2, MT1-MMP txn act 1.3 and E coli RNAP 1.7.
Screening CC(=O)N1CCN(CCN=CC2=C(O)CC(c3cccs3)CC2=O)CC1 (stereo not drawn) returned TNAP act DEA 0.9, AP complement -1.7, SF-1 act -11.8, RORA act -19.6, MT1-MMP txn act 1.1 and E coli RNAP 3.7.
Screening CC1CCCCC1NC(=O)CN1C(=O)CSc2cc(S(=O)(=O)N3CCCCCC3)ccc21 (stereo not drawn) returned MT1-MMP txn act 1.2.
Screening Cc1ccccc1-c1noc(-c2ccc(O)cc2)n1 returned TNAP act DEA 0.9, AP complement 14.3, SF-1 act 33.4, RORA act 100.7* and MT1-MMP txn act 1.1.
For CC(=O)Nc1cccc(NC(=O)c2cc3ccccc3o2)c1 the results were TNAP act DEA 0.9, AP complement -8.3, SF-1 act 87.2*, RORA act 33.3, MT1-MMP txn act 1.3 and E coli RNAP 1.9.
For CCC1=C2CC[C@H]3C(=O)NC(=O)[C@H]3[C@H]2[C@@]2(C)C(=O)N(CC3CC3)C(=O)N2C1=O the results were MT1-MMP txn act 1.1.
Cc1nc(NC(=O)C2CC3CCCC(C2)C3=O)sc1C (stereo not drawn) was read as TNAP act DEA 0.9, AP complement -11.0, SF-1 act 53.7*, RORA act 62.1*, MT1-MMP txn act 1.6 and E coli RNAP -9.2.
For COc1ccccc1-c1nc(-c2ccncc2)no1 the results were TNAP act DEA 0.9, AP complement 20.7, SF-1 act 9.6, RORA act 58.2* and MT1-MMP txn act 1.
Nc1cc(N)nc(SCc2ccccc2)n1 was read as TNAP act DEA 0.9, AP complement -16.4, SF-1 act 54.4*, RORA act 20.7, MT1-MMP txn act 1.2 and E coli RNAP -15.8.
`O=S1(=O)N=C(Nc2nc3c(s2)CCCC3)c2ccccc21` gave TNAP act DEA 0.9, AP complement -21.4, SF-1 act 51.3*, RORA act 95.8*, MT1-MMP txn act 1.2 and E coli RNAP -11.0.
`O=C(C1CCCN(S(=O)(=O)c2cccc3cccnc23)C1)N1CCN(c2ccc(F)cc2)CC1` (stereo not drawn) gave TNAP act DEA 0.9, AP complement 15.6, SF-1 act -12.1, RORA act 2.5, MT1-MMP txn act 1.1 and E coli RNAP -1.4.
`O=c1nc2n(c3c4c(sc13)CCC4)CCC2` gave TNAP act DEA 0.9, AP complement 14.1, SF-1 act -0.7, RORA act 2.3, MT1-MMP txn act 1.1 and E coli RNAP -0.4.
Screening CNc1nc(-c2ccc(Cl)cc2)cs1 returned TNAP act DEA 0.9, AP complement 21.9, SF-1 act 63.5*, RORA act 47.1, MT1-MMP txn act 1.2 and E coli RNAP -0.7.
`Cn1nnc2c(NCc3ccco3)nccc21` gave TNAP act DEA 1, AP complement 6.9, SF-1 act 3.8, RORA act 2.6, MT1-MMP txn act 1 and E coli RNAP 8.3.
For Cc1ccccc1-c1noc(-c2ccc(Cl)cc2)n1 the results were MT1-MMP txn act 2.1*.

Screens (PubChem BioAssay)
